Data: ChEMBL document CHEMBL1136355, “Benzyl vinylogous amide substituted aryldihydropyridazinones and aryldimethylpyrazolones as potent and selective PDE3B inhibitors” (Bioorg Med Chem Lett, 2003)
pIC50: −log10 of the molar value.

Assays:
[1] = test system: Rattus norvegicus; assay: Maximal blood pressure decrease in rats at 0.1 mg/kg dose for 60 min; assay type: functional
Method in brief: (§1)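 Anesthetized rats given increasing intravenous doses (0.01–0.1 mg/kg). Mean arterial pressure recorded from 5 min to 60 min post-dose; decrease expressed as percentage.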

[2] = Oral bioavailability was determined in rat after oral administration at a concentration 1 mg/kg; assay type: ADME, organism-based; conditions: in vivo
Method in brief: (§2)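 Rats dosed orally at 1.0 mg/kg. Blood levels were measured, and AUC was normalized and compared with iv exposure to give oral bioavailability.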

[3] = target: cGMP-inhibited 3',5'-cyclic phosphodiesterase 3B (Homo sapiens, UniProt Q13370); assay: Inhibitory concentration required to inhibit human phosphodiesterase 3B expressed in Escherichia coli
cGMP-inhibited 3',5'-cyclic phosphodiesterase 3B, sequence (Q13370 whole entry): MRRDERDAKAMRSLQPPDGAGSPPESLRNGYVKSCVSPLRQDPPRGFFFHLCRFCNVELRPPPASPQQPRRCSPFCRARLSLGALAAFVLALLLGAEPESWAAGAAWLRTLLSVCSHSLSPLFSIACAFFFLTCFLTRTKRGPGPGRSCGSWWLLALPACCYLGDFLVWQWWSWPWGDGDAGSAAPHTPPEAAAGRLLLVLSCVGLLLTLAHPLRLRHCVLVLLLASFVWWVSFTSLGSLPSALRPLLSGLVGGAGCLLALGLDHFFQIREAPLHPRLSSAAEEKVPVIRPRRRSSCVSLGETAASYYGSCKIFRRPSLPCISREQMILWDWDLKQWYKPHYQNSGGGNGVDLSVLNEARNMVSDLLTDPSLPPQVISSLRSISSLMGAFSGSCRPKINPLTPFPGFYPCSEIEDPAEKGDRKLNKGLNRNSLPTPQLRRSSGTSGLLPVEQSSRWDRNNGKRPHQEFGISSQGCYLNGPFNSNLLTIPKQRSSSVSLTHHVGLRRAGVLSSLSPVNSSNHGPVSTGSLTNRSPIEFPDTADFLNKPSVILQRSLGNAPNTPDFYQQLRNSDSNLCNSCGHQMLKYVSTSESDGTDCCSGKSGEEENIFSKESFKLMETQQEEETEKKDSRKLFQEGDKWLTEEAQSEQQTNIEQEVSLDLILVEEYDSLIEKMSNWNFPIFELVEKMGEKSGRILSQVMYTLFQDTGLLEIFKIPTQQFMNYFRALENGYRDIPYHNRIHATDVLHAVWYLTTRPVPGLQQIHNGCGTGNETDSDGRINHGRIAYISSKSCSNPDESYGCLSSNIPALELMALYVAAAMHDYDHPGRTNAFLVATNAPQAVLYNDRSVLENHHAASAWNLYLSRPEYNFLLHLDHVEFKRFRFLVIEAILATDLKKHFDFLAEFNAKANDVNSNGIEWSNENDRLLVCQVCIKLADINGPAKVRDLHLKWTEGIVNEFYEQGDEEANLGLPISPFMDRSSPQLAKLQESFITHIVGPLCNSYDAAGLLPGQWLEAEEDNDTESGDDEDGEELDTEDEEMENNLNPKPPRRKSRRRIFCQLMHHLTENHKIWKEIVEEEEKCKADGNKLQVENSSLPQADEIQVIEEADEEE
Method in brief: (§3)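 PDE3A and PDE3B made in E. coli BL21(DE3) pLysS after IPTG induction. Soluble extract ammonium sulfate-precipitated (50% saturation), dialysed, partially purified on DEAE Sepharose with a 70–250 mM NaCl gradient. IC50 is the mean of two or more experiments.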

[4] = target: cGMP-inhibited 3',5'-cyclic phosphodiesterase 3A (Homo sapiens, UniProt Q14432); assay: Inhibitory concentration required to inhibit human phosphodiesterase 3A expressed in Escherichia coli; method in brief: as §3
cGMP-inhibited 3',5'-cyclic phosphodiesterase 3A, sequence (Q14432 whole entry): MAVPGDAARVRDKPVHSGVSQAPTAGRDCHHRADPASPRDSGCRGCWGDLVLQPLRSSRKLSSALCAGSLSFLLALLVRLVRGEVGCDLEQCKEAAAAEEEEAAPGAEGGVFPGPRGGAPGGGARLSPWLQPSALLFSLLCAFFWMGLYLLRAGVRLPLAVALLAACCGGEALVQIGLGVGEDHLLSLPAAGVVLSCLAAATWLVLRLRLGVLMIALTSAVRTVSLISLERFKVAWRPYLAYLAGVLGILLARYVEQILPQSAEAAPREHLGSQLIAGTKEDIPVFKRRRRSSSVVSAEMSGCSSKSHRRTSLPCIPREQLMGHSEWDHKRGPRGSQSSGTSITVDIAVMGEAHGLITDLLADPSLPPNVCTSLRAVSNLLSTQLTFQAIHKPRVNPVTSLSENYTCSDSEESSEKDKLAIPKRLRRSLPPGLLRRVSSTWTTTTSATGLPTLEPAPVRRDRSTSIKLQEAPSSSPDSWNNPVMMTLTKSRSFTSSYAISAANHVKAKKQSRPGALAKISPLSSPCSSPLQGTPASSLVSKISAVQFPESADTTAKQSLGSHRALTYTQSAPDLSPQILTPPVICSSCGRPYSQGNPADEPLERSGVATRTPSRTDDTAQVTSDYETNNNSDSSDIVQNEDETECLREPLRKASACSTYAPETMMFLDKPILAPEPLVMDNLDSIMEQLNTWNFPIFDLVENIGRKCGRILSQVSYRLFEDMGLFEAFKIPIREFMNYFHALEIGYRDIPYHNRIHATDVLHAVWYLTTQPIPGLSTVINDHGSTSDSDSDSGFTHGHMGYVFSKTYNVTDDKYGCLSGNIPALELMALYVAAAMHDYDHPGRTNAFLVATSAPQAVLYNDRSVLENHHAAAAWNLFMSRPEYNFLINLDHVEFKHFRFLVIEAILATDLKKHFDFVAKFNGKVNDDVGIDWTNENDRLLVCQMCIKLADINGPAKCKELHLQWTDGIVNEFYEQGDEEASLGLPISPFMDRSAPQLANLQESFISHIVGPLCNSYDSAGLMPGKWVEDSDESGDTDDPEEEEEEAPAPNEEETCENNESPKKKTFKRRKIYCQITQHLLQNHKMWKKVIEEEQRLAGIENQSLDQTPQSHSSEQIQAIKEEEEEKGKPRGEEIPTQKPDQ

[5] = test system: Rattus norvegicus; assay: Area under curve was determined in rat after oral administration at a concentration 1 mg/kg; assay type: ADME, organism-based; parameters: dose 1 mg/kg, route oral; conditions: in vivo; method in brief: as §2
[6] = test system: Rattus norvegicus; assay: Increased metabolic rate in male rats for 8-h period after 3 mg/kg dose; assay type: functional
Method in brief: (§4)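 Male rats dosed orally at 1, 3 and 10 mg/kg. Metabolic rate monitored over 8 h post-dose and expressed as percentage increase in thermogenesis over the pre-dose rate.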

[7] = test system: Rattus norvegicus; assay: Maximal blood pressure decrease in rats at 0.02 mg/kg dose for 60 min; assay type: functional; method in brief: as §1
[8] = test system: Rattus norvegicus; assay: In vivo plasma glycerol increase in anesthetized rat at 1 mg/kg iv dose for 90 min; assay type: functional; conditions: 1 h, in the assay text read “60 min” for “90 min”
Method in brief: (§5)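 Anesthetized rats given compound by intravenous infusion (1.0 mg/kg). Plasma glycerol increase over vehicle followed over a 90 min period, with a reading at 60 min taken as an index of lipolysis.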

[9] = test system: Rattus norvegicus; assay: Increased metabolic rate in male rats for 8-h period after 10 mg/kg dose; assay type: functional; method in brief: as §4
[10] = test system: Rattus norvegicus; assay: In vivo plasma glycerol increase in anesthetized rat at 1 mg/kg iv dose for 60 min; assay type: functional; conditions: 1 h; method in brief: as §5
[11] = Plasma clearance in rat after intravenous administration at a concentration 0.5 mg/kg; assay type: ADME, organism-based; parameters: dose 0.5 mg/kg, route intravenous
Method in brief: (§6)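 Rat pharmacokinetics after a 0.5 mg/kg intravenous dose; half-life and clearance derived from blood levels.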

[12] = Half life in rat after intravenous administration at a concentration 0.5 mg/kg; assay type: ADME, organism-based; parameters: dose 0.5 mg/kg, route intravenous; conditions: in vivo; method in brief: as §6
[13] = target: Phosphodiesterase 3 (Homo sapiens) (UniProt Q14432+Q13370); assay: Relative inhibition of Phosphodiesterase 3A and Phosphodiesterase 3B; assay type: protein assay
Method in brief: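 PDE3A and PDE3B expressed in E. coli BL21 (DE3) pLysS after IPTG induction, ammonium sulfate precipitated, partially purified on DEAE Sepharose. Activity measured by [3H]cAMP SPA assay in 50 mM Tris pH 7.5, 8.3 mM MgCl2, 1.7 mM EGTA, 10 nM [3H]cAMP, room temperature, 2–15 min. IC50s on each isoform are means of two or more experiments.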

Row | Structure (SMILES) | pIC50 [3] | pIC50 [4] | further results
1 | CCOC(=O)Nc1ccc(C2=NNC(=O)C[C@H]2C)cc1 | 8.07 | 7.62 | 
2 | CC(=O)Nc1ccc(C2=NNC(=O)C[C@H]2C)cc1 | 7.43 | 7.02 | 
3 | CC1(C)C(=O)NN=C1c1ccc(NC2=C(Cc3ccccc3F)C(=O)CCC2)cc1F | 8.96 | 7.80 | 
4 | COc1ccccc1CC1=C(Nc2ccc(C3=NNC(=O)CC3C)cc2)CCCC1=O (stereo not drawn) | 9.89 | 9.41 | 
5 | CC1CC(=O)NN=C1c1ccc(NC2=C(Cc3cccc(I)c3)C(=O)CCC2)cc1 (stereo not drawn) | 9.96 | 9.48 | 
6 | CC1(C)C(=O)NN=C1c1ccc(NC2=C(Cc3ccccc3Cl)C(=O)CCC2)cc1F | 9.28 | 8.14 | 
7 | Cc1cc(NC2=C(Cc3cccc(C#N)c3)C(=O)CCC2)ccc1C1=NNC(=O)C1(C)C | 8.00 | 6.89 | 
8 | CC1(C)C(=O)NN=C1c1ccc(NC2=C(Cc3ccc(F)cc3)C(=O)CCC2)cc1F | 8.51 | 7.20 | 
9 | CC1(C)C(=O)NN=C1c1ccc(NC2=C(Cc3ccccc3)C(=O)CCC2)cc1 | 8.00 | 7.28 | 
10 | CC1CC(=O)NN=C1c1ccc(NC2=C(Cc3ccc([N+](=O)[O-])cc3)C(=O)CCC2)cc1 (stereo not drawn) | 8.26 | 7.62 | 
11 | CC1CC(=O)NN=C1c1ccc(NC2=C(Cc3cccc(Br)c3)C(=O)CCC2)cc1 (stereo not drawn) | 9.52 | 9.03 | 
12 | CC1CC(=O)NN=C1c1ccc(NC(=O)OCc2ccccc2)cc1 (stereo not drawn) | 9.00 | 8.54 | 
13 | CC1(C)C(=O)NN=C1c1ccc(NC2=C(Cc3c(Cl)cccc3Cl)C(=O)CCC2)cc1F | 9.89 | 8.66 | 
14 | CC1(C)C(=O)NN=C1c1ccc(NC2=C(Cc3cccc([N+](=O)[O-])c3)C(=O)CCC2)cc1F | 8.35 | 6.82 | Selectivity [13]: 33
15 | CCc1cc(NC2=C(Cc3ccccc3)C(=O)CCC2)ccc1C1=NNC(=O)CC1C (stereo not drawn) | 7.68 | 7.00 | 
16 | CC1(C)C(=O)NN=C1c1ccc(NC2=C(Cc3cccc(C#N)c3)C(=O)CCC2)cc1F | 8.49 | 7.16 | 

The remaining molecules from weak to strong by pIC50 [3], led by results:

Row | pIC50 [3] | pIC50 [4] | Structure (SMILES) | further results
17 | 7.52 | 6.26 | CC1(C)C(=O)NN=C1c1ccc(NC2=C(Cc3cccc([N+](=O)[O-])c3)C(=O)CCC2)cc1Cl | 
18 | 7.74 |  | CN(C(=O)CCCOc1ccc2[nH]c(=O)ccc2c1)C1CCCCC1 [CILOSTAMIDE] | 
19 | 8.06 | 7.36 | CC1=C(Nc2ccc(C3=NNC(=O)C[C@H]3C)cc2)CCCC1=O | 
20 | 8.20 | 7.11 | CC1(C)C(=O)NN=C1c1ccc(NC2=C(Cc3ccccc3Cl)C(=O)CCC2)cc1Cl | 
21 | 8.25 | 7.37 | CC1(C)C(=O)NN=C1c1ccc(NC2=C(Cc3cccc(F)c3)C(=O)CCC2)cc1F | 
22 | 8.30 | 7.82 | C[C@@H]1CC(=O)NN=C1c1ccc(NC(=O)c2ccccc2C(F)(F)F)cc1 | 
23 | 8.32 | 7.42 | Cc1cc(NC2=C(Cc3ccccc3)C(=O)CCC2)ccc1C1=NNC(=O)C1(C)C | 
24 | 8.32 | 7.34 | CC1CC(=O)NN=C1c1ccc(NC2=C(Cc3ccccc3)C(=O)CCC2)cc1Cl (stereo not drawn) | 
25 | 8.59 | 7.66 | Cc1cc(NC2=C(Cc3ccccc3)C(=O)CCC2)ccc1C1=NNC(=O)CC1C (stereo not drawn) | 
26 | 8.60 | 7.70 | CC1(C)C(=O)NN=C1c1ccc(NC2=C(Cc3ccccc3)C(=O)CCC2)cc1F | 
27 | 9.03 | 8.51 | CC1CC(=O)NN=C1c1ccc(NC2=C(Cc3cccc([N+](=O)[O-])c3)C(=O)CCC2)cc1 (stereo not drawn) | 
28 | 9.15 | 8.64 | COc1ccc(CC2=C(Nc3ccc(C4=NNC(=O)CC4C)cc3)CCCC2=O)cc1 (stereo not drawn) | 
29 | 9.15 | 8.55 | CC1CC(=O)NN=C1c1ccc(NC2=C(Cc3cccc(F)c3)C(=O)CCC2)cc1 (stereo not drawn) | 
30 | 9.21 | 8.80 | CC1CC(=O)NN=C1c1cc(F)c(NC2=C(Cc3ccccc3)C(=O)CCC2)cc1F (stereo not drawn) | 
31 | 9.21 | 8.43 | Cc1cc(C2=NNC(=O)CC2C)ccc1/N=C1\CCCC(O)=C1Cc1ccccc1 (stereo not drawn) | 
32 | 9.46 | 9.08 | CC1CC(=O)NN=C1c1ccc(NC2=C(Cc3ccccc3C(F)(F)F)C(=O)CCC2)cc1 (stereo not drawn) | 
33 | 9.48 | 8.12 | CC1(C)C(=O)NN=C1c1ccc(/N=C2\CCCC(O)=C2Cc2cccc(C#N)c2)c(F)c1F | Selectivity [13]: 23
34 | 9.59 | 8.92 | CC1CC(=O)NN=C1c1ccc(/N=C2\CCCC(O)=C2Cc2ccccc2)c(F)c1 (stereo not drawn) | 
35 | 9.62 | 8.80 | CC1CC(=O)NN=C1c1ccc(NC2=C(Cc3ccccc3)C(=O)CCC2)cc1F (stereo not drawn) | 
36 | 9.72 | 8.89 | C[C@@H]1CC(=O)NN=C1c1ccc(NC2=C(Cc3ccccc3)C(=O)CCC2)cc1 | Max decrease [1]: 40%; bioavailability [2]: 61%; AUC [5]: 3.6 µM·h; Metabolic rate [6]: 14%; Max decrease [7]: 20%; ED50 [8]: 0.6 mg/kg; Metabolic rate [9]: 21%; ED50 [10]: 0.6 mg/kg; clearance [11]: 6.8 mL/min/kg; half-life [12]: 1 h
